Measurements: ChEMBL document CHEMBL4118216, “Adamantyl thioureas as soluble epoxide hydrolase inhibitors” (Bioorg Med Chem Lett, 2018)
≈ marks a conversion by molar mass, not a printed value.

Experiments:
[1] = Aqueous solubility of the compound in 0.1 M sodium phosphate buffer at pH 7.4; format: physicochemical
Method in brief: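 Solubility determined in 0.1 M sodium phosphate buffer, pH 7.4, with 1% DMSO present.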

[2] = biological target: T1, Bifunctional epoxide hydrolase 2 (Homo sapiens, UniProt P34913); assay: Inhibition of recombinant human sEH expressed in baculovirus expression system using CMNPC as substrate preincubated for 5 mins followed by substrate addition measured for 10 mins by fluorescent based assay
T1 sequence (P34913 whole entry): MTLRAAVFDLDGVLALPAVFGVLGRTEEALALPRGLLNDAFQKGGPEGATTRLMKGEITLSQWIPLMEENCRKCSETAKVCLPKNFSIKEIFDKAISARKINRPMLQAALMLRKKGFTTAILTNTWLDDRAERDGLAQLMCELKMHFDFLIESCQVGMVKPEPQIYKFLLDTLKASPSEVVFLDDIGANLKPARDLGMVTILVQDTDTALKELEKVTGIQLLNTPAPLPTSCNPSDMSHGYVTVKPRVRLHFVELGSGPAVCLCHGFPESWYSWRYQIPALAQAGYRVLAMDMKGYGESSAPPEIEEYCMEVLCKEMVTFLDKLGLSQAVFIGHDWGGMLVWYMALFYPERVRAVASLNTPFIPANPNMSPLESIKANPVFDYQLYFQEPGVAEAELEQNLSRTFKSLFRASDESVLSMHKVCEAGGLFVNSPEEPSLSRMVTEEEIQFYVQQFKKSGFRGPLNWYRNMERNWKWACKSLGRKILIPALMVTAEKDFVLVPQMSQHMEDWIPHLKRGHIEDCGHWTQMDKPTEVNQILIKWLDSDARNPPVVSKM
Method in brief: (§1)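 Kinetic fluorescent assay giving IC50 values; each value is the mean of three separate experiments.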

[3] = biological target: T2, Bifunctional epoxide hydrolase 2 (Mus musculus, UniProt P34914); assay: Inhibition of recombinant mouse sEH expressed in baculovirus expression system using CMNPC as substrate preincubated for 5 mins followed by substrate addition measured for 10 mins by fluorescent based assay; method in brief: as §1
T2 sequence (P34914 whole entry): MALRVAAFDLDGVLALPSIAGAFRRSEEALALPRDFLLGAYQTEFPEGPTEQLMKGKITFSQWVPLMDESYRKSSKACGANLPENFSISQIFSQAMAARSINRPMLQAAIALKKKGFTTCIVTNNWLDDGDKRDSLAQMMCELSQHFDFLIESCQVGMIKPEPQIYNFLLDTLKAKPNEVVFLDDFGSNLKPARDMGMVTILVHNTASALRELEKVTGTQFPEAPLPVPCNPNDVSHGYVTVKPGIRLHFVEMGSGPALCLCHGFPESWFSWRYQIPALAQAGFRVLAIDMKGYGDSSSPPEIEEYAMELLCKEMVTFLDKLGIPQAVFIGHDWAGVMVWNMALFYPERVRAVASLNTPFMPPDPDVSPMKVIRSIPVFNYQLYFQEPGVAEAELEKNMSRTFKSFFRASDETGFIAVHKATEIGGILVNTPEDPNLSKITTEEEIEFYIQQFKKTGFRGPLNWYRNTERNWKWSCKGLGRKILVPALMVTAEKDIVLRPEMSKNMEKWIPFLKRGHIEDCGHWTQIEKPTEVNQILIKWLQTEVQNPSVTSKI

[4] = biological target: T3, Bifunctional epoxide hydrolase 2 (Rattus norvegicus, UniProt P80299); assay: Inhibition of rat sEH using CMNPC as substrate preincubated for 5 mins followed by substrate addition measured for 10 mins by fluorescent based assay; method in brief: as §1
T3 sequence (P80299 whole entry): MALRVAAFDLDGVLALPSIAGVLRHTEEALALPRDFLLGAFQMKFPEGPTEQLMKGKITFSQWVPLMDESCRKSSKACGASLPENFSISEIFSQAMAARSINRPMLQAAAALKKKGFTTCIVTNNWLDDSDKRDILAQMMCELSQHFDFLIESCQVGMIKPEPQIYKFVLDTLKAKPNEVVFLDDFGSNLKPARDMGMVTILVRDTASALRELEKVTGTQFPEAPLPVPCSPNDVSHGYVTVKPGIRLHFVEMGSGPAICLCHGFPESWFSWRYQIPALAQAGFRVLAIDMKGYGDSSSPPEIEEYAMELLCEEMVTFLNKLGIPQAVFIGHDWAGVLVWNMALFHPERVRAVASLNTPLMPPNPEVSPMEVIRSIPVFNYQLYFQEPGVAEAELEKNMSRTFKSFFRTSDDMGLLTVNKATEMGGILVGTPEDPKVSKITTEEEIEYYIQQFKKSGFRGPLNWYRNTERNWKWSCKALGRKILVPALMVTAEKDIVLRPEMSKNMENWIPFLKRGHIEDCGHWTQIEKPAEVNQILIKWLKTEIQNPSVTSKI

Row | solubility [1] [µM] | IC50 [2] [nM] | SMILES | IC50 [3] [nM] | IC50 [4] [nM]
1 | 140 to 160 (≈ 70.4 to 80.5 µg/mL) |  | S=C(NCCCCNC(=S)NCC12CC3CC(CC(C3)C1)C2)NCC12CC3CC(CC(C3)C1)C2 |  | 
2 | 70 to 80 (≈ 31.4 to 35.9 µg/mL) | 2480 | CC12CC3CC(C)(C1)CC(NC(=S)Nc1ccc(C45CC6CC(CC(C6)C4)C5)cc1)(C3)C2 |  | 
3 | 10 to 25 (≈ 4.99 to 12.5 µg/mL) |  | CC(NC(=O)NCCCCNC(=O)NC(C)C12CC3CC(CC(C3)C1)C2)C12CC3CC(CC(C3)C1)C2 (centres undefined) |  | 
4 |  | 34.7 | S=C(Nc1ccc(Cl)cc1)NC12CC3CC(CC(C3)C1)C2 |  | 
5 | 70 to 80 (≈ 25.1 to 28.7 µg/mL) | 20.8 | S=C(NCC12CC3CC(CC(C3)C1)C2)NC12CC3CC(CC(C3)C1)C2 |  | 
6 | 30 to 40 (≈ 12.6 to 16.8 µg/mL) | 1250 | S=C(Nc1ccc(C23CC4CC(CC(C4)C2)C3)cc1)NC12CC3CC(CC(C3)C1)C2 |  | 
7 | 125 to 150 (≈ 46.6 to 55.9 µg/mL) | 259 | S=C(NCCC12CC3CC(CC(C3)C1)C2)NC1C2CC3CC(C2)CC1C3 (centres undefined) |  | 
8 | 35 to 45 (≈ 19.6 to 25.2 µg/mL) | 15.3 | S=C(NCCCCCCCCCCNC(=S)NC12CC3CC(CC(C3)C1)C2)NC12CC3CC(CC(C3)C1)C2 | 59.5 | 44.4
9 | 80 to 90 (≈ 29.8 to 33.5 µg/mL) | 152 | CC12CC3CC(C)(C1)CC(NC(=S)NC1C4CC5CC(C4)CC1C5)(C3)C2 (centres undefined) |  | 
10 | 30 to 40 (≈ 9.55 to 12.7 µg/mL) | 281 | Fc1cccc(NC(=S)NCC23CC4CC(CC(C4)C2)C3)c1 |  | 
11 | 100 to 120 (≈ 44.9 to 53.8 µg/mL) | 5330 | S=C(NCCC12CC3CC(CC(C3)C1)C2)Nc1ccc(C23CC4CC(CC(C4)C2)C3)cc1 |  | 
12 | 5 to 10 (≈ 1.64 to 3.29 µg/mL) |  | O=C(NC12CC3CC(CC(C3)C1)C2)NC12CC3CC(CC(C3)C1)C2 |  | 
13 | 60 to 80 (≈ 20.6 to 27.4 µg/mL) | 52 | S=C(NCCc1ccccc1)NCCC12CC3CC(CC(C3)C1)C2 |  | 
14 | 25 to 30 (≈ 8.21 to 9.86 µg/mL) | 133 | S=C(NCCc1ccccc1)NCC12CC3CC(CC(C3)C1)C2 |  | 
15 | 60 to 70 (≈ 20.7 to 24.1 µg/mL) | 14.8 | S=C(NC1C2CC3CC(C2)CC1C3)NC12CC3CC(CC(C3)C1)C2 (centres undefined) |  | 
16 | 30 to 40 (≈ 11.2 to 14.9 µg/mL) | 16.1 | CC12CC3CC(C)(C1)CC(NC(=S)NC14CC5CC(CC(C5)C1)C4)(C3)C2 |  | 
17 | 30 to 40 (≈ 10.8 to 14.3 µg/mL) | 902 | S=C(NCC12CC3CC(CC(C3)C1)C2)NC1C2CC3CC(C2)CC1C3 (centres undefined) |  | 
18 |  | 60.3 | CC(NC(=S)NC12CC3CC(CC(C3)C1)C2)C12CC3CC(CC(C3)C1)C2 (centres undefined) |  | 
19 | 30 to 40 (≈ 10.3 to 13.8 µg/mL) | 11.2 | S=C(NC12CC3CC(CC(C3)C1)C2)NC12CC3CC(CC(C3)C1)C2 |  | 
20 | 50 to 75 (≈ 23.5 to 35.3 µg/mL) |  | O=C(NCCCCNC(=O)NCC12CC3CC(CC(C3)C1)C2)NCC12CC3CC(CC(C3)C1)C2 |  | 
21 |  | 2590 | CC(NC(=S)Nc1ccccc1)C12CC3CC(CC(C3)C1)C2 (centres undefined) |  | 
22 | 25 to 35 (≈ 13.3 to 18.6 µg/mL) |  | S=C(NCCCCCCCCNC(=S)NC1C2CC3CC(C2)CC1C3)NC1C2CC3CC(C2)CC1C3 (centres undefined) |  | 
23 | 175 to 200 (≈ 58.2 to 66.5 µg/mL) | 551 | CC12CC3CC(C)(C1)CC(NC(=S)Nc1ccc(F)cc1)(C3)C2 |  | 
24 | 80 to 90 (≈ 26.6 to 29.9 µg/mL) | 160 | Fc1cccc(NC(=S)NCCC23CC4CC(CC(C4)C2)C3)c1 |  | 
25 | 50 to 60 (≈ 16.6 to 19.9 µg/mL) | 58 | CC12CC3CC(C)(C1)CC(NC(=S)Nc1cccc(F)c1)(C3)C2 |  | 
26 | 35 to 45 (≈ 11.6 to 15 µg/mL) | 451 | CC(NC(=S)Nc1cccc(F)c1)C12CC3CC(CC(C3)C1)C2 (centres undefined) |  | 

Row | SMILES | solubility [1] [µM] | IC50 [2] [nM] | IC50 [3] [nM] | IC50 [4] [nM]
27 | S=C(NCc1ccccc1)NC1C2CC3CC(C2)CC1C3 (centres undefined) | 65 to 75 (≈ 19.5 to 22.5 µg/mL) | 34 | 61 | 60.3
28 | S=C(Nc1ccccc1)NC1C2CC3CC(C2)CC1C3 (centres undefined) | 70 to 80 (≈ 20.1 to 22.9 µg/mL) | 229 | 408 | 356
